CAL PDZ FP-1 – CAL PDZ peptide-binding inhibitors, primary screen, biochemical, fluorescence polarization, Cer-tagged CAL PDZ, HTS; purified CAL PDZ, TMR-peptide fluorescence polarization, 1 h; 0.02% of 330,000 active; inhibition, % at 20 µM;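 active means highest replicate inhibition of at least 40%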
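Material: tagged CAL PDZ protein CerCALP, purified; buffer or medium: sodium phosphate/NaCl buffer pH 7.4 with TCEP, IgG, Thesit; also added: fluorescent TMR peptide probe; schedule: 1 h incubation at room temperature before polarization reading; technique: fluorescence polarization from S- and P-plane intensities, G-factor corrected; control set: unlabelled peptide and DMSO controls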
CAL PDZ FP-2 – untagged CAL PDZ binding inhibitors, primary screen, biochemical, fluorescence polarization, HTS; AID 602252, 2012; 0.92% of 300,000 active; Golgi-associated PDZ and coiled-coil motif-containing protein (Homo sapiens), Q9HD26; purified CAL PDZ, TMR-peptide fluorescence polarization, 1 h; inhibition, % at 24.9 µM;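 active means mean inhibition of at least 30% with at least half of replicates also reaching 30%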
ARNT-TACC3 inh – disruptors of ARNT/TACC3 protein interaction, primary screen, biochemical, AlphaScreen, single concentration | AlphaScreen His-ARNT PAS-B/GST-TACC3 binding, luminescence; TACC3 fragment carries E629A point mutation | Transforming acidic coiled-coil-containing protein 3 (Homo sapiens), Q9Y6A5 | 0.66% of 390,000 active | inhibition, % at 9.99 µM;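 active means mean inhibition of replicates at least 50% and at least half of replicates each reaching 50%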
CaV13 FRET inh – Disruptors of the CACNA1D IQ motif to Ca2+-dependent inactivation inhibitor domain association, primary screening, Förster resonance energy transfer in intact living … | 0.098% of 340,000 active | inhibition, % at 12.3 µM | HEK cells, CFP/YFP FRET ICDI-IQ, plate reader, 10 min; percent FRET-ratio fall versus neutral wells;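 active means mean replicate inhibition of at least 30% and at least 1% of replicates passing that level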
Each line names hits and unclear results; the compound was inactive in the other large screens. Hits are enriched below; roughly 1.2% of the tested compounds scored in any of these assays.

CC(=O)NC[C@H]1[C@H](c2ccc(-c3ccccc3)cc2)[C@H](CO)N1C(=O)C1CCC1	none (no result: CAL PDZ FP-1, CAL PDZ FP-2, CaV13 FRET inh)
COc1ccc(S(=O)(=O)Nc2ccc3c(c2)C(=O)N([C@@H](C)CO)C[C@@H](C)[C@@H](CN(C)C(=O)Nc2ccc(C(F)(F)F)cc2)O3)cc1	none (no result: CAL PDZ FP-1, CAL PDZ FP-2, CaV13 FRET inh)
S=c1sc2c(Cl)ncnc2n1-c1ccccc1	ARNT-TACC3 inh 68.6 (no result: CAL PDZ FP-2)
Cc1cc(C)nc(N/N=C/C2=C(N3CCOCC3)C(=C/c3ccccc3)/CC2)n1	none
COc1ccccc1C=NNc1nc(C)cc(=O)[nH]1	none
Nc1c(N(CCC2=CCCCC2)C(=O)CCCOc2ccccc2)c(=O)[nH]c(=O)n1Cc1ccccc1	CAL PDZ FP-2 49
O=C(NN1C(=O)CSC1=S)C(=O)NN1C(=O)CSC1=S	ARNT-TACC3 inh 59
C[C@@H]1CN([C@@H](C)CO)C(=O)c2cc(-c3cccnc3)cnc2O[C@@H]1CN(C)C(=O)Nc1ccccc1	none (no result: CAL PDZ FP-1, CAL PDZ FP-2, CaV13 FRET inh)
O=C(C[C@H]1CC[C@@H]2[C@H](COC[C@@H](O)CN2S(=O)(=O)c2ccc(Cl)cc2)O1)NCc1ccncn1	none (no result: CAL PDZ FP-1, CAL PDZ FP-2, CaV13 FRET inh)
C[C@H]1CCCCO[C@H](CN(C)C(=O)c2ccncc2)[C@@H](C)CN([C@@H](C)CO)C(=O)c2cc(NC(=O)Cc3ccccc3)ccc2O1	none (no result: CAL PDZ FP-1, CAL PDZ FP-2, CaV13 FRET inh)
CCOC(=O)C(NCc1ccco1)(NC(=O)c1ccccc1)C(F)(F)F (stereo not drawn)	CAL PDZ FP-2 43 (no result: CaV13 FRET inh)
C[C@H]1CN([C@@H](C)CO)C(=O)Cc2cc(NC(=O)CCCCCC(=O)Nc3ccccc3N)ccc2O[C@H]1CN(C)S(=O)(=O)c1ccccc1	none (no result: CAL PDZ FP-1, CAL PDZ FP-2, CaV13 FRET inh)
O=C(CN1C(=O)COc2ccccc21)NCC1CCCO1 (stereo not drawn)	none
CN(C(=O)c1cccc(NC(=O)c2ccccc2)c1)C1CCCCC1	CAL PDZ FP-2 48
Cc1ccc(C(=O)N2CCC(N3CCC(C(=O)N4CCOCC4)CC3)CC2)cc1C	CAL PDZ FP-2 74
Cc1ccc(NC2=C(N3CCOCC3)C(=O)c3ccccc3C2=O)cc1	ARNT-TACC3 inh 62 (no result: CaV13 FRET inh)
O=c1[nH]c2ccccc2cc1CN(CC1CCCO1)S(=O)(=O)c1ccccc1 (stereo not drawn)	CAL PDZ FP-2 66
COc1cccc(CN2CC(C(=O)NCCCc3ccc(C)cc3)CCC2=O)c1 (stereo not drawn)	CAL PDZ FP-2 100
COCCNC(=O)C(=O)NCCN1CCNCC1	CAL PDZ FP-2 87.6
CC(C)NC(=O)N(C)C[C@@H]1Oc2cc(-c3ccncc3)ccc2S(=O)(=O)N([C@@H](C)CO)C[C@H]1C	none (no result: CAL PDZ FP-1, CAL PDZ FP-2, CaV13 FRET inh)
OCCN(Cc1ccccc1)Cc1ncccc1O	ARNT-TACC3 inh 24
CCNC(=O)C[C@@H]1CC[C@H](NC(=O)C2CC2)[C@H](CO)O1	none (no result: CAL PDZ FP-1, CAL PDZ FP-2, CaV13 FRET inh)
Cc1cccc(NC(=O)C2CCCN(C(=O)Nc3ccc(F)cc3)C2)c1 (stereo not drawn)	CAL PDZ FP-2 44
COc1ccc(S(=O)(=O)Nc2ccc3c(c2)C(=O)N([C@@H](C)CO)C[C@@H](C)[C@H](CN(C)S(=O)(=O)c2cccs2)OCCCC[C@H](C)O3)cc1	none (no result: CAL PDZ FP-1, CAL PDZ FP-2, CaV13 FRET inh)
O=C(Cn1ccccc1=S)c1ccc(Cl)c(Cl)c1	none (no result: CAL PDZ FP-1, CAL PDZ FP-2, ARNT-TACC3 inh)
COc1cccc(CN2CC(C(=O)NCCCc3ccncc3)CCC2=O)c1 (stereo not drawn)	none (no result: CaV13 FRET inh)
Cn1nnnc1SCc1cccc2ccccc12	CAL PDZ FP-2 34.2 (no result: CAL PDZ FP-1)
COCCn1c(-c2ccccc2)cnc1N	ARNT-TACC3 inh 51
CC(C)CNC(=S)NC1CCCC1	CAL PDZ FP-2 139.5 (no result: CAL PDZ FP-1)
C[C@@H]1CN([C@H](C)CO)C(=O)Cc2cc(NC(=O)C3CCCCC3)ccc2O[C@H]1CN(C)C(=O)Nc1ccc(C(F)(F)F)cc1	none (no result: CAL PDZ FP-1, CAL PDZ FP-2, CaV13 FRET inh)
CO[C@H]1CN(C)C(=O)c2ccc(NC(=O)c3ccc(Oc4ccccc4)cc3)cc2OC[C@H](C)NC[C@H]1C	none (no result: CAL PDZ FP-1, CAL PDZ FP-2, CaV13 FRET inh)
O=C(C[C@@H]1CC[C@H](NS(=O)(=O)c2ccccc2)[C@@H](CO)O1)NCc1ccccc1F	none (no result: CAL PDZ FP-1, CAL PDZ FP-2, CaV13 FRET inh)
COc1ccc(-c2cnc3c(c2)C(=O)N([C@H](C)CO)C[C@H](C)[C@@H](CN(C)C(=O)NC2CCCC2)O3)cc1	none (no result: CAL PDZ FP-1, CAL PDZ FP-2, CaV13 FRET inh)
N#Cc1c(=O)c2nc(NCc3ccccc3)ncc2n2ccccc12	ARNT-TACC3 inh 53
CN(C(=O)c1ccc(NC(=O)c2ccco2)cc1)c1ccccc1	none
O=C(COC(=O)c1ccc([N+](=O)[O-])o1)NC1CCCCC1	none
On1ccccc1=S	ARNT-TACC3 inh active
